Screening results (PubChem BioAssay)
TAAR1 ag: agonists of human TAAR1; CHO RD-HGA16 TAAR1, Fluo-8 calcium fluorescence; vehicle wells 0%, saturating PEA agonist 100%; activation, % at 3 µM; 360,000 tested, 0.99% active; AID 624467;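 active means activation above the mean activation of all test compounds in the run plus 3 SD, cut at about 38% in these data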
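test system = CHO RD-HGA16 cells carrying human TAAR1 plus Gα16 | schedule = 17-24 h seeding, 75 min 37 °C dye, 30 min RT | compound dosing = 3 µM single concentration | control set = DMSO and PEA EC100 | replicates = n 1 | signal = Fluo-8 fluorescence, 5 s baseline then 140 s kinetic read | measure = percent activation vs PEA EC100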
GPR7 antag: antagonists of human GPR7 (neuropeptides B/W receptor 1) | GPR7-expressing cells, fluorescence antagonist assay | inhibition, % at 4.4 µM | 290,000 tested, 1.1% active; in the data active means inhibition above about 16%, passing the limit was not always enough;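 further: cells stimulated with the agonist NPW; 0% = agonist with vehicle and 100% = vehicle without agonist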
Target sequence (P48145 whole entry, looked up): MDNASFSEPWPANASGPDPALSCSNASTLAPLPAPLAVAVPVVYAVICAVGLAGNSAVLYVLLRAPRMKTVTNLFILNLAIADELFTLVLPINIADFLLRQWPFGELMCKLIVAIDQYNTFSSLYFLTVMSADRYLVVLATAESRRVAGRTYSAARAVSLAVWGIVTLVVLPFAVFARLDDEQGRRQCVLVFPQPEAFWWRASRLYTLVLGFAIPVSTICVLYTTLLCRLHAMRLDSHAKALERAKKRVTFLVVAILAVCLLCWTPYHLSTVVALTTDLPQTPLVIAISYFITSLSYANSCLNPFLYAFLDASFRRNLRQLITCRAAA
TAAR1 antagonist: human TAAR1 antagonism; Q96RJ0; CHO RD-HGA16 TAAR1, Fluo-8 calcium fluorescence, antagonist; inhibition, % at 3 µM; 360,000 tested, 1.5% active; AID 624466;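 active means inhibition above a per-plate cutoff, the mean inhibition of test compounds on that plate plus 3 SD, cut at about 49% in these data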;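 further: 0% = DMSO plus EC80 beta-PEA response and 100% = DMSO alone without agonist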
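test system = CHO RD-HGA16 cells bearing hTAAR1 | replication = singlicate | controls = DMSO-only wells and EC80 β-PEA-stimulated wells | reagent = EC80 β-phenethylamine stimulus | read-out basis = percent inhibition of PEA-evoked calcium signal, max/basal emission ratio | schedule = seeding 17-24 h prior, 75-min 37 °C, 30-min RT dye loading | signal = kinetic Fluo-8 calcium fluorescence measurement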
OX1R antag-1: blocks the human orexin 1 receptor; inhibition, % at 5 µM; 330,000 tested, 0.43% active; AID 434989; CHO/OX1R cells, Fluo-8 calcium fluorescence, orexin A;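 active means inhibition above its plate's threshold, mean inhibition of all tested compounds on the plate plus 3 SD, cut at about 37% in these data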;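 further: 0% = orexin A challenge wells and 100% = SB-334867-A antagonist wells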
Target sequence (O43613 whole entry, looked up): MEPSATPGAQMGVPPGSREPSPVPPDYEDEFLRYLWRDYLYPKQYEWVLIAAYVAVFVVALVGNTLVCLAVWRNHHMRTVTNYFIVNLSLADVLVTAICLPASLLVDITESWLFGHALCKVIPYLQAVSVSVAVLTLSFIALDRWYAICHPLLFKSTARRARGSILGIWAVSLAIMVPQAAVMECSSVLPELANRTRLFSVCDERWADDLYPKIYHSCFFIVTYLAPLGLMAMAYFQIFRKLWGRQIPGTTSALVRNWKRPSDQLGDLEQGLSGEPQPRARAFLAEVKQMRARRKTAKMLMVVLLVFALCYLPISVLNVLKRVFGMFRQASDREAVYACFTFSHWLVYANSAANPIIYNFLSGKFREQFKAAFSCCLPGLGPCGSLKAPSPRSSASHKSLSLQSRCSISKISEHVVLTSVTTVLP
CHO parental Ca: signal in parental CHO cells, OX1R antagonist counter-screen; parental CHO-K1, ATP-induced calcium, Fluo-8 fluorescence; inhibition, % at 5.6 µM; 330,000 tested, 0.63% active; AID 463079;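 active means inhibition above that plate's mean sample inhibition plus 3 SD, cut at about 26% in these data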;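 further: 0% = ATP-challenged DMSO wells and 100% = DMSO wells without ATP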
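test system = CHO parental line | reagent = ATP stimulus | measured by = intracellular calcium via Fluo-8 no-wash fluorescent dye | control set = ATP and no-ATP DMSO wells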
OX1R antag-2: OX1R (human) antagonism; 330,000 tested, 1.8% active; O43613; inhibition, % at 6.6 µM; OX1R-expressing cells, FRET antagonist read-out; in the data active means inhibition mostly above about 38%, no sharp cut-off; inactive means mostly below about 40%;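 further: 0% = agonist challenge alone and 100% = reference antagonist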
* hit, by the source's call; x = not tested or not shown. Compounds with a hit are over-represented: about 4.5% of the library has one in this group of screens.

SMILES | TAAR1 ag | GPR7 antag | TAAR1 antagonist | OX1R antag-1 | CHO parental Ca | OX1R antag-2
O=C(COc1ccc(Cl)cc1)Nc1cc2c3c(c1)CC(=O)N3CCC2 | 1.4 | x | 10.2 | 4.7 | -14.2 | 23.5
CC(C)Oc1cc(F)ccc1-c1cc(C(=O)Nc2cccc(C(F)(F)F)c2)[nH]n1 | 1.1 | x | 55.2* | x | x | x
COC(=O)c1ccccc1S(=O)(=O)N(CCCO)Cc1cc2c(C)ccc(C)c2[nH]c1=O | 12.2 | -6.0 | 19.5 | -5.5 | -16.2 | 45.6*
C=CCSc1nnc(-c2cc3c(-c4ccccc4)nn(C)c3s2)n1C | 12.1 | -6.0 | 0.9 | -4.0 | -29.4 | 74.9*
CN(C)c1ccc(/C=C/C(=O)c2ccc(O)cc2)cc1 | 49.3* | x | 30.9 | x | x | x
O=C(CSc1ccc(-c2cccc([N+](=O)[O-])c2)nn1)N1CCCC1 | 0.1 | 2.2 | -24.1 | -15.6 | -14.9 | 71.8*
CC1(C(=O)NCCc2ccccc2)Cc2c(-c3cccc(C(F)(F)F)c3)ccnc2O1 (centres undefined) | -0.1 | x | -18.9 | x | x | x
N#C/C(=C\c1ccc(O)c([N+](=O)[O-])c1)c1nc2ccccc2s1 | 4.6 | 20.4* | 28.8 | x | x | x
COc1cc(CN2CCN(C(=O)c3ccccc3F)CC2)cc(OC)c1OC | 0.5 | -11.8 | -1.2 | x | x | x
O=C(NN(C(=O)c1ccccc1)c1ccccc1)c1ccccc1 | 1.5 | -13.7 | -24.1 | -10.5 | -2.4 | 15.5
CCn1c(SCC(=O)N2CCN(c3ccccc3)CC2)nc2c(c1=O)SC(C)C2 (centres undefined) | -1.9 | -3.1 | -38.4 | -40.9 | -3.4 | 10.0
CN1CCS/C1=C\C=C1/SC(=S)N(CC(=O)O)C1=O | 45.5* | 7.9 | 12.2 | x | x | x
C[C@H]1CN([C@@H](C)CO)C(=O)CCCn2cc(nn2)CO[C@@H]1CN(C)S(=O)(=O)c1cn(C)cn1 | 0.2 | x | -8.6 | x | x | x
O=C(COC(=O)c1cc([N+](=O)[O-])ccc1N1CCOCC1)Nc1ccc(Cl)cn1 | 4.3 | 9.2 | 3.9 | -21.5 | -15.2 | 51.9*
O=C(NCc1cccnc1)C(=O)N/N=C/c1ccc([N+](=O)[O-])cc1 | 8.7 | -6.5 | -16.5 | -28.7 | -4.1 | 58.8*
C[C@H](CO)N1C[C@H](C)[C@@H](CN(C)S(=O)(=O)c2ccc(-c3ccccc3)cc2)OCc2cn(nn2)CCCC1=O | -0.4 | x | -6.0 | x | x | x
COc1ccc2c(c1)[C@@]1(OCCC=C[C@H]1C)C(=O)N2Cc1ccccc1C(F)(F)F | 6.0 | x | -49.3 | x | x | x
CC(/C=N/NC(=O)c1sc(N)nc1C)=C\c1ccccc1 | 40.2* | -10.7 | -14.1 | -7.1 | -13.7 | 25.9
Brc1ccc(-c2nnc(Cc3ccccc3)o2)cc1 | 5.0 | 2.1 | -16.0 | -20.8 | -2.3 | 6.8
O=[N+]([O-])c1c(N2CCN(CCO)CC2)nc2ccccn12 | 0.1 | -0.5 | -5.7 | -7.6 | -3.0 | 70.2*
CCCCOc1ccc(C(=O)NC)cc1 | -3.4 | -6.8 | 7.5 | -15.7 | -2.4 | 8.7
CCc1nc2c(OCCOc3ccc(F)cc3)cccn2c1N(C)C(=O)CC(C)C | -1.2 | x | 3.6 | x | x | x
O=c1c2ccccc2nc(/C=C/c2cccnc2)n1Cc1ccccc1 | 8.2 | -0.4 | 0.0 | x | x | x
CCc1ccc([C@@H]2CC=C(C(=O)O)[C@H](c3ccc(C(C)(C)C)cc3)N2S(=O)(=O)c2ccc(C)cc2)cc1 | 2.1 | x | 15.3 | 4.1 | 69.7* | -5.5
O=S(=O)(Nc1nc2ccccc2nc1Cl)c1cccc(C(F)(F)F)c1 | 1.9 | -16.3 | -4.6 | -17.2 | 6.2 | 50.5*
SMILES | TAAR1 ag | GPR7 antag | TAAR1 antagonist | OX1R antag-1 | CHO parental Ca | OX1R antag-2
Cc1ccccc1NC(=O)c1cccc(N2C(=O)C3C4CC(C(Br)C4Br)C3C2=O)c1 (centres undefined) | 41.2* | 17.6 | 73.3* | x | x | x
CSc1ccccc1NC(=O)c1cc(-c2ccco2)on1 | 6.6 | -2.1 | -1.3 | -6.5 | -1.5 | 65.9*
COC(=O)C1=C(C)N(C)C(=NCc2cccc(C(F)(F)F)c2)NC1c1ccccc1 (centres undefined) | 8.4 | x | -3.2 | x | x | x
CNc1cccc(-c2ccc(N3CCN(C)CC3)nc2)n1 | 1.9 | x | -1.6 | x | x | x
COc1cc(/C=N/NC(=O)c2ccc(COc3ccccc3Cl)o2)cc(Br)c1O | 9.9 | 30.1* | 44.2 | -3.3 | 5.7 | -6.6
CC(=O)N1CCN(c2ccc(N3CCN(Cc4ccccc4)[C@H](C)C3)c(C)c2)[C@@H](C)C1 | 1.9 | x | -38.5 | x | x | x
O=C(NCc1ccccc1)C1c2ccccc2OCC(=O)N1Cc1ccccc1 (centres undefined) | 3.5 | x | -7.3 | x | x | x
Cc1cccc(N2CCN(C(=O)c3cc(S(=O)(=O)N(C)C)ccc3N3CCCC3)CC2)c1C | 1.6 | 10.8 | -6.2 | -23.9 | -14.2 | 19.4
Cc1ccc(C(=O)NCC2CCCN2S(=O)(=O)c2ccc(C)cc2)cc1 (centres undefined) | 1.1 | x | 7.2 | -1.8 | -21.7 | 24.5
O=[N+]([O-])c1cccc(-c2nc(-c3ccccc3)c(-c3cccs3)[nH]2)c1 | 5.4 | 0.0 | 57.9* | -4.0 | -7.6 | 19.5
CN(CC(=O)Nc1ccc(F)cc1[N+](=O)[O-])C1CCS(=O)(=O)C1 (centres undefined) | 10.2 | x | -7.2 | 16.4 | -2.4 | 34.2*
Cc1ccccc1Nc1nc(N)nc(CSc2nc3ccccc3s2)n1 | 0.9 | -9.5 | -0.6 | 1.9 | -33.9 | 66.6*
COc1ccc(-c2nc(-c3ccccc3)c(-c3cccs3)[nH]2)cc1OC | 15.3 | 1.8 | 43.8 | -19.0 | -2.1 | 27.6
CCOC(=O)C1CCCN(c2cc(C)nc3cc(-c4ccc(Cl)cc4)nn23)C1 (centres undefined) | 2.9 | -1.8 | -8.2 | -33.9 | -14.5 | 30.3
COC(=O)c1c(NC(=O)c2ccc([N+](=O)[O-])o2)sc2c1CCN(C(C)C)C2 | -0.5 | -7.3 | -8.1 | -19.1 | -11.5 | 65.0*
COc1ccc(-c2ccc(C(=O)Nc3ccc(NC(C)=O)cc3)c3occc23)c(C)c1 | 14.3 | x | 50.9* | x | x | x
O=C(Nc1ccccc1-c1nc2ccccc2[nH]1)c1ccc(N2C(=O)CCC2=O)cc1 | 18.6 | -11.9 | 50.4* | -7.0 | -0.3 | 22.4
CC(=O)Nc1ccc2c(c1)N(S(=O)(=O)c1cccs1)CCC2 | 2.7 | x | -18.4 | -14.3 | -5.2 | 2.5
O=c1c2ccccc2nc(/C=C/c2cccc([N+](=O)[O-])c2)n1CCO | 13.8 | -8.8 | 8.5 | -20.8 | -4.6 | 18.9
Cc1cccc(OCC(=O)NCC(=O)N/N=C/c2c(C)[nH]c3ccccc23)c1 | 7.5 | -19.8 | 52.0* | 21.2 | -0.5 | 11.8
O=C(O)COc1ccccc1/C=C1\SC(=S)N(NC(=O)c2ccccc2O)C1=O | 9.7 | x | -5.5 | -4.1 | -14.0 | 28.1
